Laboratory results: ChEMBL document CHEMBL1124793, “Comparative reactivity of 1-carba-1-dethiacephalosporins with cephalosporins” (J Med Chem, 1990)
In brackets after ≈: the same amount, converted by molar mass.

Key:
[1] = Pseudo-first-order rate constant at pH 10 and 35 degrees Centigrade; type: ADME
Outline: (§1)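 Parent β-lactam loss followed by HPLC, starting at 3.9 × 10^-4–1 × 10^-3 M, at 35 °C and μ = 0.5. pH was held at 10 by a pH-stat adding NaOH. Pseudo-first-order rate constants were derived, with half-lives from these rates. Some runs were done at pH 11, and the constant was taken as 1/10 of the observed value, assuming proportionality to [OH].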

[2] = Half-life is evaluated; type: ADME; outline: as §1
Enterobacter cloacae = assay: In vitro inhibitory activity against Enterobacter cloacae EB5; type: functional
Outline: (§2)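 Agar dilution: compounds were diluted in 0.1 M phosphate buffer, pH 7.0, and mixed at 50 °C into Mueller–Hinton agar with 1% Bacto-Supplement C. Fresh overnight cultures were diluted to about 1 × 10^4 cells/μL and spotted at 1 μL. Plates were incubated overnight at 35 °C in ambient air. MIC (μg/mL) was the lowest concentration preventing visible growth.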

Escherichia coli [3] = assay: In vitro inhibitory activity against Escherichia coli EC14; type: functional; outline: as §2
Haemophilus influenzae = assay: In vitro inhibitory activity against Haemophilus influenza C.L; type: functional; outline: as §2
Klebsiella pneumoniae = assay: In vitro inhibitory activity against Klebsiella X26; type: functional; outline: as §2
Pseudomonas aeruginosa [4] = assay: In vitro inhibitory activity against Pseudomonas aeruginosa X258; type: functional; outline: as §2
Providencia rettgeri = assay: In vitro inhibitory activity against Proteus rettgeri C24; type: functional; outline: as §2
Staphylococcus aureus = assay: In vitro inhibitory activity against Staphylococcus aureus X1.1; type: functional; outline: as §2
Streptococcus pyogenes = assay: In vitro inhibitory activity against Streptococcus pyogenes Park; type: functional; outline: as §2
[5] = Pseudo-first-order rate constant at pH 10, micro=0.5, 35 degrees Centigrade; type: ADME; outline: as §1
Pseudomonas aeruginosa [6] = assay: In vitro in vitro inhibitory activity against Pseudomonas aeruginosa X258; type: functional; outline: as §2
Escherichia coli [7] = assay: Inhibitory activity against Escherichia coli EC14; type: functional; outline: as §2

SMILES | K [1] [h⁻¹] | half-life [2] [h] | MIC (Enterobacter cloacae) [µg/mL] | MIC (Escherichia coli [3]) [µg/mL] | MIC (Haemophilus influenzae) [µg/mL] | MIC (Klebsiella pneumoniae) [µg/mL] | MIC (Pseudomonas aeruginosa [4]) [µg/mL] | MIC (Providencia rettgeri) [µg/mL] | MIC (Staphylococcus aureus) [µg/mL] | MIC (Streptococcus pyogenes) [µg/mL] | K [5] [h⁻¹] | MIC (Pseudomonas aeruginosa [6]) [µg/mL] | MIC (Escherichia coli [7]) [µg/mL]
CO/N=C(\C(=O)N[C@@H]1C(=O)N2C(C(=O)[O-])=C(C[n+]3ccccc3)CC[C@H]12)c1csc(N)n1 | 0.0628 | 11 | 0.06 (≈ 0.131 µM) | 0.03 (≈ 0.0657 µM) | 0.5 (≈ 1.1 µM) | 0.03 (≈ 0.0657 µM) | 2 (≈ 4.38 µM) | 0.06 (≈ 0.131 µM) | 4 (≈ 8.76 µM) | 0.015 (≈ 0.0329 µM) | – | – | –
CO/N=C(\C(=O)N[C@@H]1C(=O)N2C(C(=O)O)=CCS[C@H]12)c1csc(N)n1 [CEFTIZOXIME] | 0.114 | 6.08 | 0.06 (≈ 0.156 µM) | 0.015 (≈ 0.0391 µM) | 0.015 (≈ 0.0391 µM) | 0.008 (≈ 0.0209 µM) | 32 (≈ 83.5 µM) | 0.008 (≈ 0.0209 µM) | 4 (≈ 10.4 µM) | 0.015 (≈ 0.0391 µM) | – | – | –
CC1=C(C(=O)O)N2C(=O)[C@@H](NC(=O)COc3ccccc3)[C@H]2SC1 | 0.0793 | 8.74 | 128 (≈ 367 µM) | 128 (≈ 367 µM) | 16 (≈ 45.9 µM) | 64 (≈ 184 µM) | 128 (≈ 367 µM) | 128 (≈ 367 µM) | 4 (≈ 11.5 µM) | 1 (≈ 2.87 µM) | – | – | –
O=C(COc1ccccc1)N[C@@H]1C(=O)N2C(C(=O)O)=C(Cl)CS[C@H]12 | 0.895 | 0.774 | 128 (≈ 347 µM) | 64 (≈ 174 µM) | 2 (≈ 5.42 µM) | 8 (≈ 21.7 µM) | 128 (≈ 347 µM) | 128 (≈ 347 µM) | 0.25 (≈ 0.678 µM) | 0.25 (≈ 0.678 µM) | – | – | –
COC(=O)C1=C(C(=O)O)N2C(=O)[C@@H](NC(=O)Cc3cccs3)[C@H]2CC1 | – | 0.867 | 128 (≈ 351 µM) | 1 (≈ 2.74 µM) | 1 (≈ 2.74 µM) | 0.25 (≈ 0.686 µM) | 128 (≈ 351 µM) | 8 (≈ 22 µM) | 0.25 (≈ 0.686 µM) | – | 0.799 | – | –
O=C(Cc1cccs1)N[C@@H]1C(=O)N2C(C(=O)O)=C(C(=O)O)CS[C@H]12 | 0.34 | 2.04 | – | – | – | – | – | – | – | – | – | – | –
O=C(COc1ccccc1)N[C@@H]1C(=O)N2C(C(=O)O)=C(Cl)CC[C@H]12 | – | 15.8 | 128 (≈ 365 µM) | 8 (≈ 22.8 µM) | 4 (≈ 11.4 µM) | 8 (≈ 22.8 µM) | 128 (≈ 365 µM) | 128 (≈ 365 µM) | 1 (≈ 2.85 µM) | 0.25 (≈ 0.713 µM) | 0.0438 | – | –
COCC1=C(C(=O)O)N2C(=O)[C@@H](NC(=O)COc3ccccc3)[C@H]2CC1 | – | 46.5 | 128 (≈ 355 µM) | 32 (≈ 88.8 µM) | 8 (≈ 22.2 µM) | 8 (≈ 22.2 µM) | 128 (≈ 355 µM) | 128 (≈ 355 µM) | 0.5 (≈ 1.39 µM) | 0.25 (≈ 0.694 µM) | 0.0149 | – | –
COC(=O)C1=C(C(=O)O)N2C(=O)[C@@H](NC(=O)Cc3cccs3)[C@H]2SC1 | 6.27 | 0.111 | 128 (≈ 335 µM) | 2 (≈ 5.23 µM) | 2 (≈ 5.23 µM) | 2 (≈ 5.23 µM) | – | 128 (≈ 335 µM) | 0.5 (≈ 1.31 µM) | 0.03 (≈ 0.0784 µM) | – | 128 (≈ 335 µM) | –
CC1=C(C(=O)O)N2C(=O)[C@@H](NC(=O)COc3ccccc3)[C@H]2CC1 | – | 433 | 128 (≈ 387 µM) | 128 (≈ 387 µM) | 32 (≈ 96.9 µM) | 32 (≈ 96.9 µM) | 128 (≈ 387 µM) | 128 (≈ 387 µM) | 4 (≈ 12.1 µM) | 1 (≈ 3.03 µM) | 0.0016 | – | –
N[C@@H](C(=O)N[C@@H]1C(=O)N2C(C(=O)O)=C(Cl)CS[C@H]12)c1ccccc1 [CEFACLOR ANHYDROUS] | 0.944 | 0.734 | 32 (≈ 87 µM) | 0.25 (≈ 0.68 µM) | 1 (≈ 2.72 µM) | 0.25 (≈ 0.68 µM) | 128 (≈ 348 µM) | 128 (≈ 348 µM) | 1 (≈ 2.72 µM) | 0.5 (≈ 1.36 µM) | – | – | –
CS(=O)(=O)OC1=C(C(=O)O)N2C(=O)[C@@H](NC(=O)COc3ccccc3)[C@H]2SC1 | 1.91 | 0.363 | 128 (≈ 299 µM) | – | 4 (≈ 9.34 µM) | 8 (≈ 18.7 µM) | 128 (≈ 299 µM) | 128 (≈ 299 µM) | 0.125 (≈ 0.292 µM) | 0.015 (≈ 0.035 µM) | – | – | 64 (≈ 149 µM)
N[C@@H](C(=O)N[C@@H]1C(=O)N2C(C(=O)O)=C(Cl)CC[C@H]12)c1ccccc1 [LORACARBEF ANHYDROUS] | 0.0324 | 21.4 | 4 (≈ 11.4 µM) | 0.25 (≈ 0.715 µM) | 0.5 (≈ 1.43 µM) | 0.25 (≈ 0.715 µM) | 128 (≈ 366 µM) | 128 (≈ 366 µM) | 2 (≈ 5.72 µM) | 1 (≈ 2.86 µM) | – | – | –
COCC1=C(C(=O)O)N2C(=O)[C@@H](NC(=O)COc3ccccc3)[C@H]2SC1 | 0.368 | 1.88 | 128 (≈ 338 µM) | 128 (≈ 338 µM) | 2 (≈ 5.29 µM) | 32 (≈ 84.6 µM) | 128 (≈ 338 µM) | 128 (≈ 338 µM) | 0.25 (≈ 0.661 µM) | 0.12 (≈ 0.317 µM) | – | – | –
CO/N=C(\C(=O)N[C@@H]1C(=O)N2C(C(=O)[O-])=C(C[n+]3ccccc3)CS[C@H]12)c1csc(N)n1 | 1.85 | 0.375 | 0.06 (≈ 0.126 µM) | 0.03 (≈ 0.0632 µM) | 0.06 (≈ 0.126 µM) | 0.03 (≈ 0.0632 µM) | 2 (≈ 4.21 µM) | 0.03 (≈ 0.0632 µM) | 1 (≈ 2.11 µM) | 0.03 (≈ 0.0632 µM) | – | – | –
CS(=O)(=O)OC1=C(C(=O)O)N2C(=O)[C@@H](NC(=O)COc3ccccc3)[C@H]2CC1 | 0.089 | 7.79 | 128 (≈ 312 µM) | 32 (≈ 78 µM) | 8 (≈ 19.5 µM) | 8 (≈ 19.5 µM) | 128 (≈ 312 µM) | 128 (≈ 312 µM) | 0.5 (≈ 1.22 µM) | 0.5 (≈ 1.22 µM) | – | – | –
CO/N=C(\C(=O)N[C@@H]1C(=O)N2C(C(=O)O)=CCC[C@H]12)c1csc(N)n1 | 0.00565 | 123 | 0.06 (≈ 0.164 µM) | 0.008 (≈ 0.0219 µM) | 0.008 (≈ 0.0219 µM) | 0.008 (≈ 0.0219 µM) | 32 (≈ 87.6 µM) | 0.008 (≈ 0.0219 µM) | 16 (≈ 43.8 µM) | 0.015 (≈ 0.0411 µM) | – | – | –
O=C(Cc1cccs1)N[C@@H]1C(=O)N2C(C(=O)O)=C(C(=O)O)CC[C@H]12 | 0.0105 | 66 | – | – | – | – | – | – | – | – | – | – | –
